Test results as given in ChEMBL document CHEMBL4376835, “Discovery of Nonpungent Transient Receptor Potential Vanilloid 1 (TRPV1) Agonist as Strong Topical Analgesic” (J Med Chem, 2020).
Active and inactive are the calls of the source.

How the values were obtained:
[1] = target: Transient receptor potential cation channel subfamily A member 1 (Mus musculus) (UniProt Q8BLA8); assay: Agonist activity at mouse TRPA1 expressed in HEK293 cells assessed as increase in calcium influx at 0.3 to 30 uM incubated for 1 min by Fluo-4-AM dye based FLIPR assay; type: cell-based
Procedure, shortened: (§1)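 Cells individually transfected with a single TRP channel (TRPV1, hTRPA1, mTRPA1, mTRPV3 or mTRPM8). Intracellular calcium influx recorded by FLIPR after the test compound was applied. Each cell type was also challenged with an agonist suited to its own TRP channel.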

[2] = Genotoxicity in Salmonella typhimurium TA98 incubated for 48 hrs by Ames test; type: toxicity; conditions: salmonella enterica subsp. enterica serovar typhimurium
[3] = Genotoxicity in Salmonella typhimurium TA97 incubated for 48 hrs in presence of rat S9 by Ames test; type: toxicity, subcellular; conditions: salmonella enterica subsp. enterica serovar typhimurium, s9, 48 h
[4] = target: T1, Transient receptor potential cation channel subfamily V member 3 (Mus musculus) (UniProt Q8K424); assay: Agonist activity at mouse TRPV3 expressed in HEK293 cells assessed as increase in calcium influx at 0.3 to 30 uM incubated for 1 min by Fluo-4-AM dye based FLIPR assay; type: cell-based; procedure, shortened: as §1
T1 sequence (whole entry): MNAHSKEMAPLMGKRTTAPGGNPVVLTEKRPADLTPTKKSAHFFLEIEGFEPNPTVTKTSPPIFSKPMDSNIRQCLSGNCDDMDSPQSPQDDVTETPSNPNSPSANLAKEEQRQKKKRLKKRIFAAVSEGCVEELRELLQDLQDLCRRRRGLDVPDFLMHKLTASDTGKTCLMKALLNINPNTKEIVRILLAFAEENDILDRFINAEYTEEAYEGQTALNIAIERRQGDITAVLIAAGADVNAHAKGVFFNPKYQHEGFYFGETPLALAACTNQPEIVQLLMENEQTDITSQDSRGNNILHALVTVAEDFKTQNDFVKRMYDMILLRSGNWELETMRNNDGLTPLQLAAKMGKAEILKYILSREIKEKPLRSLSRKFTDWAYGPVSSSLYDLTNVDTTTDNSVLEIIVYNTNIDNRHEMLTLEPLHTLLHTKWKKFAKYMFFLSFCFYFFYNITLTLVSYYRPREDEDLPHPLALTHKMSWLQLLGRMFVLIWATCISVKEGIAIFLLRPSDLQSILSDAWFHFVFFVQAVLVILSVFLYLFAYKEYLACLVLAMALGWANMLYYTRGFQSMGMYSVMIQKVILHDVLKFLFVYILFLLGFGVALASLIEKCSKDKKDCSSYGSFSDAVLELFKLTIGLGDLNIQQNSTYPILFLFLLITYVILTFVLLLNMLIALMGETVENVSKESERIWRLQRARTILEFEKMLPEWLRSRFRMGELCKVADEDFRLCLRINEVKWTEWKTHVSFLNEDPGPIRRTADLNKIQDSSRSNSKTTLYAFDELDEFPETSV

[5] = target: T2, Transient receptor potential cation channel subfamily V member 1 (Homo sapiens, UniProt Q8NER1); assay: Partial agonist activity at human TRPV1 expressed in CHO cells assessed as maximal increase in 45Ca2+ uptake incubated for 5 mins by liquid scintillation counting method relative to capsaicin; type: cell-based
Procedure, shortened: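 Human or rat TRPV1 heterologously expressed in CHO cells; functional agonism read as 45Ca2+ uptake. Values are means of at least three experiments.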

[6] = target: Transient receptor potential cation channel subfamily V member 1 (Rattus norvegicus, UniProt O35433); assay: Displacement of [3H]-RTX from rat TRPV1 expressed in CHO cells incubated for 60 mins by radioligand competition assay based scintillation counting method; type: cell-based
[7] = Genotoxicity in Salmonella typhimurium TA100 incubated for 48 hrs by Ames test; type: toxicity; conditions: salmonella enterica subsp. enterica serovar typhimurium
[8] = Genotoxicity in CHO-WBLT cells assessed as chromosomal aberration incubated for 6 hrs in presence of rat S9 by FISH painting analysis; type: toxicity, subcellular, Cricetulus griseus; conditions: chinese hamster, s9, 6 h
[9] = Genotoxicity in Salmonella typhimurium TA1537 incubated for 48 hrs by Ames test; type: toxicity; conditions: salmonella enterica subsp. enterica serovar typhimurium
[10] = target: Transient receptor potential cation channel subfamily V member 1 (Rattus norvegicus) (UniProt O35433); assay: Agonist activity at rat TRPV1 expressed in HEK293 cells assessed as increase in calcium influx at 0.3 to 30 uM incubated for 1 min by Fluo-4-AM dye based FLIPR assay; type: cell-based; procedure, shortened: as §1
Rattus norvegicus = assay: Analgesic activity in ip dosed L5/L6 spinal nerve ligation-induced neuropathic pain Sprague-Dawley rat model assessed as increase in paw withdrawal threshold in response to von frey filament compound administered at day 14 after ligation and measured up to 1.5 hrs after drug dosing by up and down method; type: functional
Procedure, shortened: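 Rat spinal nerve ligation model of neuropathic pain. Compound was given i.p. at 1, 2, 5 or 10 mg/kg; a gabapentin 65 mg/kg i.p. arm and a saline i.p. arm were run alongside. Von Frey withdrawal thresholds were taken pre-surgery and on days 1, 7 and 14, then at 0.5, 1 and 1.5 h post-dose. Mean±SEM, n=7-8.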

[11] = target: Transient receptor potential cation channel subfamily A member 1 (Homo sapiens) (UniProt O75762); assay: Agonist activity at human TRPA1 expressed in HEK293 cells assessed as increase in calcium influx at 0.3 to 30 uM incubated for 1 min by Fluo-4-AM dye based FLIPR assay; type: cell-based; procedure, shortened: as §1
Mus musculus [12] = assay: (§2) Analgesic activity in ip dosed formalin-induced nociception ICR mouse model assessed as reduction in pain behaviour by measuring less licking of formalin injected hind paw pretreated with compound 30 mins prior to formalin induction measured during second phase (20-30 mins after formalin injection) by formalin test; type: functional
Procedure, shortened: (§3)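 Mice were dosed i.p. with 0.1–10 mg/kg, with vehicle and gabapentin (50, 100 mg/kg i.p.) arms. 2% formalin was injected into the dorsal hindpaw, and paw-licking time was recorded for the first phase (5 min) and the second phase (20–30 min). ED50 was taken from the dose–response. Mean±SEM, n=8.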

[13] = target: Transient receptor potential cation channel subfamily V member 1 (Rattus norvegicus) (UniProt O35433); assay: Potency index, ratio of Ki of capsaicin to Ki for displacement of [3H]RTX from rat TRPV1 expressed in CHO cells incubated for 60 mins by scintillation counting method; type: cell-based
Mus musculus [14] = assay: as §2, with “first” for “second”, “(0-5” for “(20-30”; type: functional; procedure, shortened: as §3
[15] = Toxicity in ICR mouse assessed as skin irritation by measuring ear scratching administered topically and measured for 30 mins; conditions: in vivo, topical_or_ocular, 0.5 h
Procedure, shortened: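 Ear scratching test: a solution of the agent was applied to mouse ears, and scratching movements were counted over the following 30 min.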

[16] = Genotoxicity in ip dosed rat by micronucleus assay; type: toxicity, organism-based; conditions: in vivo
[17] = Toxicity in ICR mouse assessed as ear edema administered topically and measured after 30 mins; conditions: in vivo, topical_or_ocular, 0.5 h
Procedure, shortened: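 Ear swelling test: a solution of the agent was applied to mouse ears, and ear punch biopsies were collected 30 min later and weighed.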

[18] = target: T2, Transient receptor potential cation channel subfamily V member 1; assay: Potency index, ratio of EC50 of zu-capsaicin to EC50 of compound for agonist activity at human TRPV1 expressed in CHO cells assessed as increase in 45Ca2+ uptake incubated for 5 mins by liquid scintillation counting method; type: cell-based

Sequence of Transient receptor potential cation channel subfamily V member 1 (Rattus norvegicus) (O35433 whole entry): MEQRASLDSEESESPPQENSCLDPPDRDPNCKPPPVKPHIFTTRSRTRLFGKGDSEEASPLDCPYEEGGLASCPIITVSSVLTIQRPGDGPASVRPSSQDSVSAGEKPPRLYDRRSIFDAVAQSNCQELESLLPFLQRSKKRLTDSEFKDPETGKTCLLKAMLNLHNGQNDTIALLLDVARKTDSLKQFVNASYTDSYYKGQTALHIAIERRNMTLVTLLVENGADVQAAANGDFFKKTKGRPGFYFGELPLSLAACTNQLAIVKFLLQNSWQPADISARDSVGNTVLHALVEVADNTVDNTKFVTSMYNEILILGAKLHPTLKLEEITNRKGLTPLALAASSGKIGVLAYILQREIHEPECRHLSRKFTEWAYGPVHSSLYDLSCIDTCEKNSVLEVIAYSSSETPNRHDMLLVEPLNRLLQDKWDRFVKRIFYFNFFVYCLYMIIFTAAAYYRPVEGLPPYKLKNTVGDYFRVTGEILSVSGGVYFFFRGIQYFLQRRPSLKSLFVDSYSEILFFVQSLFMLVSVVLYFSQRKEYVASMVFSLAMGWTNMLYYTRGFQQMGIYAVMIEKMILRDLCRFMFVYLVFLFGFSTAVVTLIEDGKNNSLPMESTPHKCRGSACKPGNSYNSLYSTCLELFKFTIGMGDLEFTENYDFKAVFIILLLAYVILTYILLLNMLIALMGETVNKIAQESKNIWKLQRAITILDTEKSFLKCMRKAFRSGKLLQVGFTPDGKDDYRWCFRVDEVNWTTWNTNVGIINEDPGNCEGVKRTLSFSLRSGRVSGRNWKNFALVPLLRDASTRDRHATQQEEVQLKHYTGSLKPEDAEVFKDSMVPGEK
T2 sequence (Q8NER1 whole entry): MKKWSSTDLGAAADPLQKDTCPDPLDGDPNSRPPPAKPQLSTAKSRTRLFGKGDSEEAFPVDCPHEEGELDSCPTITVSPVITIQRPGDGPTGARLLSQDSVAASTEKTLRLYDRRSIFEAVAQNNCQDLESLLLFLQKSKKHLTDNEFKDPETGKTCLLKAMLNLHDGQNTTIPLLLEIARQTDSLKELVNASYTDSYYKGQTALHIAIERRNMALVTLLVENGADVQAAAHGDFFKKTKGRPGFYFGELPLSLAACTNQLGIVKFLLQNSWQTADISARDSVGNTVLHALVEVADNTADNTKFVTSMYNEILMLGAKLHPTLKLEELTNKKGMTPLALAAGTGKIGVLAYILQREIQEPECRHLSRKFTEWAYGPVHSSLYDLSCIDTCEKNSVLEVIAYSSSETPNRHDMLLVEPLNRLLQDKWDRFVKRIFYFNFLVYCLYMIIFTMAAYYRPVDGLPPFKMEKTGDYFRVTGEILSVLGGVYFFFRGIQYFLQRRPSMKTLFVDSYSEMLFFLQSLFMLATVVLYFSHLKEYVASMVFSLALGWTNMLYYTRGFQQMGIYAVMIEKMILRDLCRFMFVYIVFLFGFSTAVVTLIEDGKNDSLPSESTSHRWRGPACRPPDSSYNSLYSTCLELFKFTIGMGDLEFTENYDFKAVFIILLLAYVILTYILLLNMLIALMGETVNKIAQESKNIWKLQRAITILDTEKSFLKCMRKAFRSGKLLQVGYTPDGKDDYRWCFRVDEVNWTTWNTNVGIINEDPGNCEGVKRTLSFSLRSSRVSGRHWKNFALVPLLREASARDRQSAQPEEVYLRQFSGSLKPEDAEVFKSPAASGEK
Sequence of Transient receptor potential cation channel subfamily V member 1 (Rattus norvegicus, UniProt O35433) (O35433 whole entry): as the sequence (O35433 whole entry) above
Sequence of Transient receptor potential cation channel subfamily A member 1 (Homo sapiens) (O75762 whole entry): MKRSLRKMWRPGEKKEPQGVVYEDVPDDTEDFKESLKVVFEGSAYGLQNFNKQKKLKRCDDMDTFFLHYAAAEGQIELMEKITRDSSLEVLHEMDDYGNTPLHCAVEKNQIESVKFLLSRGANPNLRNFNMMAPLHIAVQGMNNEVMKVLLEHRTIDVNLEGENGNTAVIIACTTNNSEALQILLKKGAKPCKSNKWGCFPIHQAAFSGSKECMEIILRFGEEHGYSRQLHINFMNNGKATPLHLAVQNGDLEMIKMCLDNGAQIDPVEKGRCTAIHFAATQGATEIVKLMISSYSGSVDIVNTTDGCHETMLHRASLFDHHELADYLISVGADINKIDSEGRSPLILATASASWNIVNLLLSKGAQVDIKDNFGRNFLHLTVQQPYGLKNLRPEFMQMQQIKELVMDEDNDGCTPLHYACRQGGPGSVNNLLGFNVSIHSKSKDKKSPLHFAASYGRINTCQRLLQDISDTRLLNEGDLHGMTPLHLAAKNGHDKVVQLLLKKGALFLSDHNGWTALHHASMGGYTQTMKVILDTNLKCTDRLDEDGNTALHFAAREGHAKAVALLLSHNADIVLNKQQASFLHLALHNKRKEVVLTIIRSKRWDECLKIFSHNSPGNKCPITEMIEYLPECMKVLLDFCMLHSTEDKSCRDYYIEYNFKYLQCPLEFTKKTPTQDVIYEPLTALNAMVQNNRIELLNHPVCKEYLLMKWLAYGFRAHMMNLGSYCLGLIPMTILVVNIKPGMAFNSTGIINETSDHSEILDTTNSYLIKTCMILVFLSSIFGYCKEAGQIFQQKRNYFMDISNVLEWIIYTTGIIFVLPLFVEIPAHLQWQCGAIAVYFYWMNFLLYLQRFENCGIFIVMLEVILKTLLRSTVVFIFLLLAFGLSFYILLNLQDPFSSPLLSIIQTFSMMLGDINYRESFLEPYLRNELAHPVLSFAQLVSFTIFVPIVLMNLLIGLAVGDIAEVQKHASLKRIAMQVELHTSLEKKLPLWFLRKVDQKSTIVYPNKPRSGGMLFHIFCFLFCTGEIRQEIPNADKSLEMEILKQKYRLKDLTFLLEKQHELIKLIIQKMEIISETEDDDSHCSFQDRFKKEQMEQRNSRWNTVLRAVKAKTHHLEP
Sequence of Transient receptor potential cation channel subfamily A member 1 (Mus musculus) (Q8BLA8 whole entry): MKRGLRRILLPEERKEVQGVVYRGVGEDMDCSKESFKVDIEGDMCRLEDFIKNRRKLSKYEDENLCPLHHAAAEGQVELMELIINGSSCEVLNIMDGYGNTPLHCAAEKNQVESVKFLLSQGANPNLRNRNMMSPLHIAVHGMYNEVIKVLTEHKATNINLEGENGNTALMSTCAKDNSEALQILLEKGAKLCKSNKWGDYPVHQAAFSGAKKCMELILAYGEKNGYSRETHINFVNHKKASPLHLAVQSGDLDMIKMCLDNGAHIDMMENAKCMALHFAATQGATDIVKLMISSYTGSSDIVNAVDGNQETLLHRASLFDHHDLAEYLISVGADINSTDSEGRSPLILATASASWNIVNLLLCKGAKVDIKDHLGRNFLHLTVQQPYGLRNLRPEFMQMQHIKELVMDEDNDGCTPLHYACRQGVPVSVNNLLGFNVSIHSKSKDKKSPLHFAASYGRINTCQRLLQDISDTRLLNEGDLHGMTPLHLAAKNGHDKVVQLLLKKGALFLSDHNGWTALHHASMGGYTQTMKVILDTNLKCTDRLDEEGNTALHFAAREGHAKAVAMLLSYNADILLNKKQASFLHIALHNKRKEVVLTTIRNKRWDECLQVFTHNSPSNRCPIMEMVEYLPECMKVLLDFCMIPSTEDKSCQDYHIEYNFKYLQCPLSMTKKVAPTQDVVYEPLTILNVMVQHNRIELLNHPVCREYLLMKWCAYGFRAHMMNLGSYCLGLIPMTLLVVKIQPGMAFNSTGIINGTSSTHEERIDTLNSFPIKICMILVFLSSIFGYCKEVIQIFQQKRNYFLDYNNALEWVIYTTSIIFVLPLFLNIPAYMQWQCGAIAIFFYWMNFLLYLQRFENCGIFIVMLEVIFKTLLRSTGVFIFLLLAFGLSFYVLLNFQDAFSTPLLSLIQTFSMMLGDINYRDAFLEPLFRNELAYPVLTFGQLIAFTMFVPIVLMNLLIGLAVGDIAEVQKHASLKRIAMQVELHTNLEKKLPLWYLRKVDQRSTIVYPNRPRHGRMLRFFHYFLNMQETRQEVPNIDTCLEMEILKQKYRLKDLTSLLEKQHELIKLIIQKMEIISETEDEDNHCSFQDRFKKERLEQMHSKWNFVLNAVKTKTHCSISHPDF

CC(C)(C)c1nc(-c2cccc(Cl)c2)c(CNC(=O)Nc2ccc(CO)c(F)c2)s1
Activity [1]: inactive | Activity [2]: Non-Toxic | Activity [3]: Non-Toxic | Activity [4]: inactive | Activity [5]: 50 to 60% | Ki [6]: 23.8 nM | Activity [7]: Non-Toxic | Activity [8]: Non-Toxic | Activity [9]: Non-Toxic | Activity [10]: Active | Activity (Rattus norvegicus): Dose-dependent effect | ED50 (Rattus norvegicus): 0.5 to 2 mg/kg | Activity [11]: inactive | Activity (Mus musculus [12]): Dose-dependent effect | ED50 (Mus musculus [12]): 0.16 mg/kg | Ratio Ki [13]: 80 | Activity (Mus musculus [14]): Dose-dependent effect | ED50 (Mus musculus [14]): 0.79 mg/kg | Activity [15]: Non-Toxic | Activity [16]: Non-Toxic | Activity [17]: Non-Toxic | Ratio EC50 [18]: 5
